Key:
Assay type in all cases: functional
[1] = tested on: Mycobacterium tuberculosis; test: Antibacterial activity against drug resistant Mycobacterium tuberculosis containing phenotypic ahpC-32 mutation assessed as cumulative microbial sensitivity by phenotypic drug susceptibility testing
Method in brief: (§1)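 Phenotypic DST on clinical M. tuberculosis isolates by the egg-based Löwenstein-Jensen proportion method. Species was confirmed by biochemical tests and PCR. Mutations were found by sequencing. Each mutation is reported as a number and as a percentage of the isolates screened.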

[2] = tested on: Mycobacterium tuberculosis; test: Antibacterial activity against drug resistant Mycobacterium tuberculosis containing phenotypic ahpC-12 mutation assessed as cumulative microbial sensitivity by phenotypic drug susceptibility testing; method in brief: as §1
[3] = tested on: Mycobacterium tuberculosis; test: Antibacterial activity against drug resistant Mycobacterium tuberculosis containing phenotypic ahpC-15 mutation assessed as cumulative microbial sensitivity by phenotypic drug susceptibility testing; method in brief: as §1
[4] = tested on: Mycobacterium tuberculosis; test: Antibacterial activity against drug resistant Mycobacterium tuberculosis containing phenotypic inhA25 mutation assessed as cumulative microbial sensitivity by phenotypic drug susceptibility testing; method in brief: as §1
[5] = tested on: Mycobacterium tuberculosis; test: Antibacterial activity against drug resistant Mycobacterium tuberculosis containing phenotypic ahpC-39 mutation assessed as cumulative microbial sensitivity by phenotypic drug susceptibility testing; method in brief: as §1
[6] = tested on: Mycobacterium tuberculosis; test: Antibacterial activity against drug resistant Mycobacterium tuberculosis containing phenotypic katG322 mutation assessed as cumulative microbial sensitivity by phenotypic drug susceptibility testing; method in brief: as §1
[7] = tested on: Mycobacterium tuberculosis; test: Antibacterial activity against drug resistant Mycobacterium tuberculosis containing phenotypic katG315 mutation assessed as cumulative microbial sensitivity by phenotypic drug susceptibility testing; method in brief: as §1
[8] = tested on: Mycobacterium tuberculosis; test: Antibacterial activity against drug resistant Mycobacterium tuberculosis containing phenotypic katG299 mutation assessed as cumulative microbial sensitivity by phenotypic drug susceptibility testing; method in brief: as §1
[9] = tested on: Mycobacterium tuberculosis; test: Antibacterial activity against drug resistant Mycobacterium tuberculosis containing phenotypic inhA-15 mutation assessed as cumulative microbial sensitivity by phenotypic drug susceptibility testing; method in brief: as §1
[10] = tested on: Mycobacterium tuberculosis; test: Antibacterial activity against Mycobacterium tuberculosis containing phenotypic rpoB513,katG315,inhA-15,ahpC-10,ahpC-6 mutation assessed as microbial sensitivity by phenotypic drug susceptibility testing; method in brief: as §1
[11] = tested on: Mycobacterium tuberculosis; test: Antibacterial activity against Mycobacterium tuberculosis containing phenotypic embB306 mutation assessed as microbial sensitivity by phenotypic drug susceptibility testing; method in brief: as §1
[12] = tested on: Mycobacterium tuberculosis; test: Antibacterial activity against drug resistant Mycobacterium tuberculosis containing phenotypic ahpC-10 mutation assessed as cumulative microbial sensitivity by phenotypic drug susceptibility testing; method in brief: as §1
[13] = tested on: Mycobacterium tuberculosis; test: Antibacterial activity against drug resistant Mycobacterium tuberculosis containing phenotypic inhA-8 mutation assessed as cumulative microbial sensitivity by phenotypic drug susceptibility testing; method in brief: as §1
[14] = tested on: Mycobacterium tuberculosis; test: Antibacterial activity against drug resistant Mycobacterium tuberculosis containing phenotypic katG295 mutation assessed as cumulative microbial sensitivity by phenotypic drug susceptibility testing; method in brief: as §1
[15] = tested on: Mycobacterium tuberculosis; test: Antibacterial activity against drug resistant Mycobacterium tuberculosis containing phenotypic ahpC-9 mutation assessed as cumulative microbial sensitivity by phenotypic drug susceptibility testing; method in brief: as §1
[16] = tested on: Mycobacterium tuberculosis; test: Antibacterial activity against drug resistant Mycobacterium tuberculosis containing phenotypic ahpC-6 mutation assessed as cumulative microbial sensitivity by phenotypic drug susceptibility testing; method in brief: as §1
[17] = tested on: Mycobacterium tuberculosis; test: Antibacterial activity against drug resistant Mycobacterium tuberculosis containing phenotypic rpoB534 mutation assessed as cumulative microbial sensitivity by phenotypic drug susceptibility testing; method in brief: as §1
[18] = tested on: Mycobacterium tuberculosis; test: Antibacterial activity against drug resistant Mycobacterium tuberculosis containing phenotypic rpoB511 mutation assessed as cumulative microbial sensitivity by phenotypic drug susceptibility testing; method in brief: as §1
[19] = tested on: Mycobacterium tuberculosis; test: Antibacterial activity against drug resistant Mycobacterium tuberculosis containing phenotypic rpoB513 mutation assessed as cumulative microbial sensitivity by phenotypic drug susceptibility testing; method in brief: as §1
[20] = tested on: Mycobacterium tuberculosis; test: Antibacterial activity against drug resistant Mycobacterium tuberculosis containing phenotypic rpoB516 mutation assessed as cumulative microbial sensitivity by phenotypic drug susceptibility testing; method in brief: as §1
[21] = tested on: Mycobacterium tuberculosis; test: Antibacterial activity against drug resistant Mycobacterium tuberculosis containing phenotypic rpoB515 mutation assessed as cumulative microbial sensitivity by phenotypic drug susceptibility testing; method in brief: as §1
[22] = tested on: Mycobacterium tuberculosis; test: Antibacterial activity against Mycobacterium tuberculosis containing phenotypic rpoB531,rpoB526,rpo533 mutation assessed as microbial sensitivity by phenotypic drug susceptibility testing; method in brief: as §1
[23] = tested on: Mycobacterium tuberculosis; test: Antibacterial activity against drug resistant Mycobacterium tuberculosis containing phenotypic rpoB529 mutation assessed as cumulative microbial sensitivity by phenotypic drug susceptibility testing; method in brief: as §1
[24] = tested on: Mycobacterium tuberculosis; test: Antibacterial activity against drug resistant Mycobacterium tuberculosis containing phenotypic rpoB522 mutation assessed as cumulative microbial sensitivity by phenotypic drug susceptibility testing; method in brief: as §1
[25] = tested on: Mycobacterium tuberculosis; test: Antibacterial activity against drug resistant Mycobacterium tuberculosis containing phenotypic rpoB518 mutation assessed as cumulative microbial sensitivity by phenotypic drug susceptibility testing; method in brief: as §1
[26] = tested on: Mycobacterium tuberculosis; test: Antibacterial activity against drug resistant Mycobacterium tuberculosis containing phenotypic rpoB526 mutation assessed as cumulative microbial sensitivity by phenotypic drug susceptibility testing; method in brief: as §1
[27] = tested on: Mycobacterium tuberculosis; test: Antibacterial activity against drug resistant Mycobacterium tuberculosis containing phenotypic rpoB533 mutation assessed as cumulative microbial sensitivity by phenotypic drug susceptibility testing; method in brief: as §1
[28] = tested on: Mycobacterium tuberculosis; test: Antibacterial activity against drug resistant Mycobacterium tuberculosis containing phenotypic rpoB531 mutation assessed as cumulative microbial sensitivity by phenotypic drug susceptibility testing; method in brief: as §1
[29] = tested on: Mycobacterium tuberculosis; test: Antibacterial activity against drug resistant Mycobacterium tuberculosis containing phenotypic rpoB519 mutation assessed as cumulative microbial sensitivity by phenotypic drug susceptibility testing; method in brief: as §1

NNC(=O)c1ccncc1 [ISONIAZID]
Activity [1]: 88%
Activity [2]: 85.5%
Activity [3]: 88.4%
Activity [4]: 87.6%
Activity [5]: 86.4%
Activity [6]: 89.3%
Activity [7]: 72.7%
Activity [8]: 88.8%
Activity [9]: 78.5%
Activity [10]: 85.5%
Activity [11]: 89.3%
Activity [12]: 80.6%
Activity [13]: 86.4%
Activity [14]: 88.8%
Activity [15]: 87.6%
Activity [16]: 83.1%

CO[C@H]1/C=C/O[C@@]2(C)Oc3c(C)c(O)c4c(O)c(c(/C=N/N5CCN(C)CC5)c(O)c4c3C2=O)NC(=O)/C(C)=C\C=C\[C@H](C)[C@H](O)[C@@H](C)[C@@H](O)[C@@H](C)[C@H](OC(C)=O)[C@@H]1C [RIFAMPIN]
Activity [17]: 95.9%
Activity [18]: 94.2%
Activity [19]: 93.8%
Activity [20]: 87.2%
Activity [21]: 95.9%
Activity [22]: 93.8%
Activity [23]: 95.9%
Activity [11]: 93.8%
Activity [24]: 95.9%
Activity [25]: 95.9%
Activity [26]: 79.8%
Activity [27]: 90.9%
Activity [28]: 61.2%
Activity [29]: 96.3%

Reference: ChEMBL document CHEMBL1240374, “Selection of mutations to detect multidrug-resistant Mycobacterium tuberculosis strains in Shanghai, China” (2010)
